ChEMBL document CHEMBL3243954 (J Med Chem, 1979)

Assays:
[1] = Drug metabolism in mouse liver microsomes assessed as rate of esterase-mediated compound hydrolysis measured per mg of protein by pH stat based titrimetric analysis; type: ADME
[2] = tested on: Mus musculus; assay: Muscle relaxant activity in iv dosed mouse after 60 mins by rotarod test; type: ADME, organism-based; settings: in vivo, 1 h
[3] = tested on: Mus musculus; assay: Muscle relaxant activity in iv dosed mouse after 30 mins by rotarod test; type: ADME, organism-based; settings: in vivo, 0.5 h
[4] = tested on: Mus musculus; assay: Antimetrazol activity in iv dosed mouse assessed as inhibition of metrazol-induced tonic-extensor seizures administered 30 mins prior to metrazol challenge; type: functional
How it was run: (§1)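 Mice dosed iv with the ester in aqueous solution containing under 10% chremofor. Metrazol 125 mg/kg sc was given 30 or 60 min after the ester. ED50 is the dose preventing tonic-extensor seizures in 50% of mice, derived by probit analysis.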

[5] = organism: Mus musculus; assay: Ratio of ED50 for muscle relaxant activity in mouse to ED50 for antimetrazol activity in mouse measured after 60 mins
[6] = tested on: Mus musculus; assay: Antimetrazol activity in iv dosed mouse assessed as inhibition of metrazol-induced tonic-extensor seizures administered 60 mins prior to metrazol challenge; type: functional; how it was run: as §1
[7] = organism: Mus musculus; assay: Ratio of ED50 for muscle relaxant activity in mouse to ED50 for antimetrazol activity in mouse measured after 30 mins
[8] = tested on: esterase; assay: (§2) Drug metabolism in mouse liver microsomes assessed as rate of esterase-mediated compound hydrolysis by pH stat based titrimetric analysis; type: ADME; settings: liver microsomes
[9] = tested on: Brain; assay: Drug uptake albino mouse brain at 10 mg equivalent of oxazepam/kg, iv after 20 mins measured per gm of tissue by thin-layer chromatography; type: ADME, organism-based; settings: in vivo
[10] = tested on: Brain; assay: Drug uptake albino mouse brain at 10 mg equivalent of oxazepam/kg, iv after 10 mins measured per gm of tissue by thin-layer chromatography; type: ADME, organism-based; settings: in vivo
[11] = tested on: Brain; assay: Drug uptake albino mouse brain at 10 mg equivalent of oxazepam/kg, iv after 120 mins measured per gm of tissue by thin-layer chromatography; type: ADME, organism-based; settings: in vivo, 2 h
[12] = tested on: Brain; assay: Drug uptake albino mouse brain at 10 mg equivalent of oxazepam/kg, iv after 3 mins measured per gm of tissue by thin-layer chromatography; type: ADME, organism-based; settings: in vivo, 0.05 h
[13] = tested on: Brain; assay: Drug uptake albino mouse brain at 10 mg equivalent of oxazepam/kg, iv after 30 mins measured per gm of tissue by thin-layer chromatography; type: ADME, organism-based; settings: in vivo, 0.5 h
[14] = tested on: Brain; assay: Drug uptake albino mouse brain at 10 mg equivalent of oxazepam/kg, iv after 240 mins measured per gm of tissue by thin-layer chromatography; type: ADME, organism-based; settings: in vivo, 4 h
[15] = tested on: Brain; assay: Drug uptake albino mouse brain at 10 mg equivalent of oxazepam/kg, iv after 60 mins measured per gm of tissue by thin-layer chromatography; type: ADME, organism-based; settings: in vivo, 1 h
[16] = tested on: Brain; assay: Drug uptake albino mouse brain at 10 mg equivalent of oxazepam/kg, iv after 1 min measured per gm of tissue by thin-layer chromatography; type: ADME, organism-based; settings: in vivo
[17] = tested on: Brain; assay: Drug uptake albino mouse brain at 10 mg equivalent of oxazepam/kg, iv after 5 mins measured per gm of tissue by thin-layer chromatography; type: ADME, organism-based; settings: in vivo
[18] = Retardation factor, Rm of the compound by thin-layer chromatography; type: physicochemical
[19] = tested on: Liver; assay: Drug metabolism in albino mouse liver assessed as total metabolite concentration at 5 mg equivalent of oxazepam/kg, iv after 5 mins by thin layer chromatography; type: ADME, organism-based; settings: in vivo
How it was run: (§3)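 Liver was dried and its total radioactivity, the sum of metabolites, was measured on a carbon-tritium analyzer. Values are means of four mice (±SE).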

[20] = tested on: Brain; assay: Drug uptake albino mouse brain at 5 mg equivalent of oxazepam/kg, iv after 60 mins measured per gm of tissue by thin-layer chromatography; type: ADME, organism-based; settings: in vivo, 1 h
[21] = tested on: Liver; assay: Drug metabolism in albino mouse liver assessed as total metabolite concentration at 5 mg equivalent of oxazepam/kg, iv after 1 min by thin layer chromatography; type: ADME, organism-based; settings: in vivo; how it was run: as §3
[22] = tested on: Liver; assay: Drug metabolism in albino mouse liver assessed as total metabolite concentration at 5 mg equivalent of oxazepam/kg, iv after 10 mins by thin layer chromatography; type: ADME, organism-based; settings: in vivo; how it was run: as §3
[23] = tested on: Liver; assay: Drug metabolism in albino mouse liver assessed as total metabolite concentration at 5 mg equivalent of oxazepam/kg, iv after 3 mins by thin layer chromatography; type: ADME, organism-based; settings: in vivo, 0.05 h; how it was run: as §3
[24] = tested on: Brain; assay: Drug uptake albino mouse brain at 5 mg equivalent of oxazepam/kg, iv after 240 mins measured per gm of tissue by thin-layer chromatography; type: ADME, organism-based; settings: in vivo, 4 h
[25] = tested on: Brain; assay: Drug uptake albino mouse brain at 5 mg equivalent of oxazepam/kg, iv after 120 mins measured per gm of tissue by thin-layer chromatography; type: ADME, organism-based; settings: in vivo, 2 h
[26] = tested on: Brain; assay: Drug uptake albino mouse brain at 5 mg equivalent of oxazepam/kg, iv after 5 mins measured per gm of tissue by thin-layer chromatography; type: ADME, organism-based; settings: in vivo
[27] = tested on: Brain; assay: Drug uptake albino mouse brain at 5 mg equivalent of oxazepam/kg, iv after 40 mins measured per gm of tissue by thin-layer chromatography; type: ADME, organism-based; settings: in vivo
[28] = tested on: Brain; assay: Drug uptake albino mouse brain at 5 mg equivalent of oxazepam/kg, iv after 20 mins measured per gm of tissue by thin-layer chromatography; type: ADME, organism-based; settings: in vivo
[29] = tested on: Brain; assay: Drug uptake albino mouse brain at 5 mg equivalent of oxazepam/kg, iv after 3 mins measured per gm of tissue by thin-layer chromatography; type: ADME, organism-based; settings: in vivo, 0.05 h
[30] = tested on: Brain; assay: Drug uptake albino mouse brain at 5 mg equivalent of oxazepam/kg, iv after 1 min measured per gm of tissue by thin-layer chromatography; type: ADME, organism-based; settings: in vivo
[31] = tested on: Brain; assay: Drug uptake albino mouse brain at 5 mg equivalent of oxazepam/kg, iv after 10 mins measured per gm of tissue by thin-layer chromatography; type: ADME, organism-based; settings: in vivo
[32] = as §2; type: ADME; settings: microsomes
[33] = Mus musculus, iv, read-out: ED50

Row | Structure (SMILES) | Vmax [1] | ED50 [2] | ED50 [3] | ED50 [4, 33] | Ratio ED50 [5] | ED50 [6, 33] | Ratio ED50 [7] | also measured
1 | CCC(CC)C(=O)OC1N=C(c2ccccc2)c2cc(Cl)ccc2NC1=O (configuration not stated) | 1.4 nmol/min | 3.42 mg/kg | 2.8 mg/kg | 0.28 mg/kg | 10.4 | 0.33 mg/kg | 10 | –
2 | CC(=O)OC1N=C(c2ccccc2)c2cc(Cl)ccc2NC1=O (configuration not stated) | 323 nmol/min | 1.2 mg/kg | 0.97 mg/kg | 0.38 mg/kg | 3.6 | 0.33 mg/kg | 2.6 | –
3 | CCC(=O)OC1N=C(c2ccccc2)c2cc(Cl)ccc2NC1=O (configuration not stated) | 139 nmol/min | 4.4 mg/kg | 4.45 mg/kg | 0.13 mg/kg | 13.8 | 0.32 mg/kg | 34.2 | –
4 | CCCC(=O)OC1N=C(c2ccccc2)c2cc(Cl)ccc2NC1=O (configuration not stated) | 88 nmol/min | 3.28 mg/kg | 2.64 mg/kg | 0.29 mg/kg | 10.3 | 0.32 mg/kg | 9.1 | –
5 | CC(C)C(=O)OC1N=C(c2ccccc2)c2cc(Cl)ccc2NC1=O (configuration not stated) | 131 nmol/min | 2.67 mg/kg | 2.45 mg/kg | 0.51 mg/kg | 8.1 | 0.33 mg/kg | 4.8 | –
6 | COC(=O)CCC(=O)OC1N=C(c2ccccc2)c2cc(Cl)ccc2NC1=O (configuration not stated) | 125 nmol/min | – | – | – | – | – | – | –
7 | O=C(CCCc1ccccc1)OC1N=C(c2ccccc2)c2cc(Cl)ccc2NC1=O (configuration not stated) | 1.5 nmol/min | – | – | – | – | – | – | Km [8]: 9.5 µM
8 | O=C(CCc1ccccc1)OC1N=C(c2ccccc2)c2cc(Cl)ccc2NC1=O (configuration not stated) | 7.9 nmol/min | 3.56 mg/kg | 2.57 mg/kg | 0.44 mg/kg | 11.5 | 0.31 mg/kg | 5.8 | Km [8]: 9.7 µM
9 | CC(=O)OC1N=C(c2ccccc2)c2cc(Cl)ccc2N[14C]1=O (configuration not stated) | – | – | – | – | – | – | – | Drug uptake [9]: 49.2 nmol; Drug uptake [10]: 59.5 nmol; Drug uptake [11]: 33 nmol; Drug uptake [12]: 39.4 nmol; Drug uptake [13]: 40.3 nmol; Drug uptake [14]: 11 nmol; Drug uptake [15]: 46.6 nmol; Drug uptake [16]: 29.9 nmol; Drug uptake [17]: 47.5 nmol; Rm [18]: -0.15
10 | O=C(CCc1ccccc1)OC1N=C(c2ccccc2)c2cc(Cl)ccc2N[14C]1=O (configuration not stated) | – | – | – | – | – | – | – | Drug metabolism [19]: 34.7 nmol/g; Drug uptake [20]: 13.6 nmol; Drug metabolism [21]: 40.7 nmol/g; Drug metabolism [22]: 32.6 nmol/g; Drug metabolism [23]: 45.6 nmol/g; Drug uptake [24]: 6.6 nmol; Drug uptake [25]: 12.2 nmol; Drug uptake [26]: 1.4 nmol; Drug uptake [27]: 12.1 nmol; Drug uptake [28]: 7.1 nmol; Drug uptake [29]: 0.8 nmol; Drug uptake [30]: 0.5 nmol; Drug uptake [31]: 2.2 nmol; Rm [18]: 0.5
11 | O=C(Cc1ccccc1)OC1N=C(c2ccccc2)c2cc(Cl)ccc2NC1=O (configuration not stated) | 12.2 nmol/min | – | – | – | – | – | – | Km [8]: 22.7 µM
12 | CC(Cc1ccccc1)C(=O)OC1N=C(c2ccccc2)c2cc(Cl)ccc2NC1=O (racemic) | 2.4 nmol/min | 4.01 mg/kg | 3.75 mg/kg | – | 6.1 | 0.66 mg/kg | 7.4 | Km [32]: 8.3 µM; ED50 [4]: 0.51 mg/kg
13 | CC(Cc1ccccc1)C(=O)OC1N=C(c2ccccc2)c2cc(Cl)ccc2N[14C]1=O (racemic) | – | – | – | – | – | – | – | Drug uptake [20]: 13 nmol; Drug uptake [24]: 5.5 nmol; Drug uptake [25]: 14.2 nmol; Drug uptake [27]: 10 nmol; Drug uptake [28]: 5.4 nmol; Drug uptake [29]: 1.3 nmol; Drug uptake [31]: 4.7 nmol; Rm [18]: 0.64
14 | CC(Cc1ccccc1)C(=O)OC1N=C(c2ccccc2)c2cc(Cl)ccc2NC1=O (single isomer, unassigned; (-)) | 2.6 nmol/min | 2.2 mg/kg | 2.86 mg/kg | – | 2.4 | – | 3.5 | Km [32]: 8.7 µM; ED50 [4]: 0.81 mg/kg; ED50 [6]: 0.92 mg/kg
15 | CC(Cc1ccccc1)C(=O)OC1N=C(c2ccccc2)c2cc(Cl)ccc2N[14C]1=O (single isomer, unassigned; (-)) | – | – | – | – | – | – | – | Drug uptake [20]: 14.8 nmol; Drug uptake [24]: 12.2 nmol; Drug uptake [25]: 13.7 nmol; Drug uptake [26]: 1.6 nmol; Drug uptake [27]: 11.8 nmol; Drug uptake [28]: 6.7 nmol; Drug uptake [29]: 0.8 nmol; Drug uptake [31]: 4.6 nmol
16 | CC(Cc1ccccc1)C(=O)OC1N=C(c2ccccc2)c2cc(Cl)ccc2NC1=O (stereo in doubt; 11) | 7.3 nmol/min | 3.83 mg/kg | 2.67 mg/kg | – | 4.7 | – | 6.8 | Km [32]: 25 µM; ED50 [4]: 0.39 mg/kg; ED50 [6]: 0.82 mg/kg
17 | CC(Cc1ccccc1)C(=O)OC1N=C(c2ccccc2)c2cc(Cl)ccc2N[14C]1=O (stereo in doubt; [14C]-11) | – | – | – | – | – | – | – | Drug uptake [20]: 12.8 nmol; Drug uptake [24]: 7.2 nmol; Drug uptake [25]: 11.7 nmol; Drug uptake [26]: 2.6 nmol; Drug uptake [27]: 10.8 nmol; Drug uptake [28]: 7.7 nmol; Drug uptake [29]: 2.1 nmol; Drug uptake [31]: 5.6 nmol
18 | O=C1Nc2ccc(Cl)cc2C(c2ccccc2)=NC1O (configuration not stated) [OXAZEPAM] | – | – | – | 0.18 mg/kg | – | 0.39 mg/kg | – | –
